Shown are actives, neighbours in structure and some others; about 1.9% of the full set was active somewhere.
Tb MetRS inh: blocks T. brucei methionyl-tRNA synthetase activity; purified T. brucei MetRS, ATP depletion, Kinase-Glo luminescence; inhibition, % at 11.9 µM; actives 0.4% (n = 360,000);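 active = inhibition above a per-plate cutoff of the control wells' mean inhibition plus 3 SD, cut at about 5.5% in these data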;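 also: 0% = DMSO wells median and 100% = median of wells with control inhibitor compound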
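Material – parasite MetRS enzyme · Medium – HEPES-MgCl2-KCl buffer plus DTT, spermine, BSA, pyrophosphatase · Reagent – ATP, methionine and E. coli bulk tRNA substrates · Times – 15 min enzyme-compound preincubation, 2 h reaction, 10 min detection, 25 °C · Measured by – luminescence of leftover ATP · Evaluation – percent inhibition relative to median high and low control wells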
PLC-beta3 inh: blocks human PLC-beta3 enzyme activity; actives 0.18% (n = 370,000); AID 720704; inhibition, % at 12.2 µM; Q01970; Purified PLC-beta3, fluorogenic substrate, fluorescence;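 also: 0% = median of compound wells on plate and 100% = full blocker control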
DAGLB inhibitor: diacylglycerol lipase beta (human) inhibition. Q8NCG7. HEK293T DAGLB membrane lysate, EnzChek fluorogenic substrate. inhibition, % at 5.17 µM. actives 0.059% (n = 340,000); in the data active = inhibition above about 34%;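 also: 0% = enzyme with vehicle and 100% = wells lacking enzyme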
HGIII-sPLA2 inh: Inhibits HGIII-sPLA2 liposome hydrolysis, primary screen; inhibition, % at 12.2 µM; Q9NZ20; actives 0.56% (n = 370,000); AID 743126; QFRET BODIPY PC-A2 liposome hydrolysis, fluorescence;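 active = inhibition above mean plus 3 SD of compounds lying within the high and low control bounds, cut at about 19% in these data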;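 also: 0% = median of test compound wells and 100% = no enzyme DMSO wells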
PLCg1 inh: blocks human PLC-gamma1 enzyme activity. P19174. actives 0.84% (n = 370,000). inhibition, % at 12.2 µM. purified PLC-gamma1, fluorogenic substrate, fluorescence; in the data active = inhibition above about 9.5%
PLCg1 ctr: PLC-gamma1 inhibition, counter-screen for PLC-beta3 hits | shares compounds with PLCg1 inh | purified PLC-gamma1, fluorogenic substrate, fluorescence | inhibition, % at 12.3 µM | actives 3.1% (n = 3,300) | AID 743258; in the data active = inhibition above about 9.5%
PLCbeta3 conf: human PLC-beta3 inhibition, confirmation. purified PLC-beta3, fluorogenic substrate fluorescence. AID 743261. inhibition, % at 12.3 µM. shares compounds with PLCg1 inh. actives 1% (n = 3,300)
Numbers without * were called inactive; . = no result shown. Rule as the data show it, unless noted: active = inhibition above about 11%; inactive = the rest.

SMILES | Tb MetRS inh | PLC-beta3 inh | DAGLB inhibitor | HGIII-sPLA2 inh | PLCg1 inh | PLCg1 ctr | PLCbeta3 conf
Nn1cnnc1N/N=C/c1ccc(F)cc1 | 0 | 4 | 2 | 0 | 16* | -8 | -3
CCCCc1ccc(N2C(=NC(=O)C3CCCO3)SC3CS(=O)(=O)CC32)cc1 (stereo not given) | 0 | -4 | 0 | -11 | 9.6* | -4 | -1
O=C(C[C@H]1C/C=C\C[C@@H](Cc2ccc(F)cc2)C(=O)O[C@H](c2ccccc2)CNC1=O)N[C@@H](CO)Cc1ccccc1 | 0 | 4 | 0 | 3 | 2 | . | .
Cc1ccc(NC(=O)n2ncc3c(C)cccc32)c(C)c1 | -1 | -2 | -5 | 15 | 11* | -6 | -1
O=C(O)CC1S/C(=N/N=C/c2ccc(-c3ccc(Cl)c([N+](=O)[O-])c3)o2)NC1=O (stereo not given) | 1 | 2 | 6 | -5 | 0 | . | .
O=C(Nc1cccnc1)c1ccccc1Oc1ccccc1 | 0 | 11* | 2 | 17 | 5 | -10 | -1
CCn1c(SCc2ccc(C(C)(C)C)cc2)nnc1-c1ccc(C(C)(C)C)cc1 | . | 0 | . | 5 | 0 | . | .
O=C(/C=C/c1ccc(-c2ccccc2)cc1)NC1=NCCS1 | . | 0 | . | -2 | 0 | . | .
Cc1ccc(NC(=O)Cn2nnc(C(=O)NCc3ccccc3)c2N)cc1C | 0 | 0 | -3 | 4 | 11* | -3 | -1
O=C(CCC(=O)OCc1ccc([N+](=O)[O-])cc1)Nc1ccc(F)cc1 | 0 | 10 | -2 | 0 | 10* | -2 | 1
CC(C)(C)NC(=O)CCCCCCCC(=O)NC(C)(C)C | 0 | 11* | -1 | 6 | 13* | -6 | -1
COc1cc(OC)cc(-c2c(-c3ccc(C(C)=O)cc3)c3cc(-c4cccc5[nH]ccc45)ccc3n2C)c1 | 0 | -275 | 0 | 11 | -167 | . | .
O=C(CCNc1n[nH]c(=O)[nH]c1=O)N1CCOCC1 | 0 | 0 | -1 | 7 | 14* | -7 | -2
CCOC(=O)c1c(C)[nH]c(C(=O)CN2C(=O)NC3(CCCC3)C2=O)c1C | -1 | 8 | 0 | 1 | 13* | -2 | 2
O=C1c2ccccc2C(=O)N1OCc1ccccc1[N+](=O)[O-] | 0 | 6 | -2 | 6 | 13* | 6 | 1
Cc1ccc(NC(=O)c2nnn(CC(=O)Nc3ccccc3)c2N)cc1C | 0 | -3 | -2 | -4 | 0 | . | .
CCOc1cc(CNCCc2ccccc2)ccc1OCC(=O)NC(C)(C)C | 0 | -9 | -2 | -14 | 9.9* | -1 | 3
CC(=O)c1ccccc1OC(=O)CCN1C(=O)C2C3C=CC(C4CC34)C2C1=O (stereo not given) | -1 | 2 | -1 | -2 | 10* | -6 | -1
Cc1ccc(-c2nnc(SCC(=O)Nc3ccc(OCc4ccccc4)cc3)n2-c2ccc(Cl)cc2)cc1 | . | 2 | . | 0 | 1 | . | .
COC1=C[C@H](C(=O)NCc2ccc(Br)cc2)C(C)C(c2ccccc2)CC1=O (stereo not given in full) | . | -2 | . | -17 | -1 | . | .
C/C(=N/O)c1ccccn1 | 1 | 4 | -2 | 6 | 3 | . | .
Cn1cccc1C(=O)N1CCN(S(=O)(=O)c2ccc(Cl)s2)CC1 | . | -4 | . | -6 | 0 | . | .
NS(=O)(=O)c1ccc(N/N=C/c2ccc[nH]2)c([N+](=O)[O-])c1 | -1 | 3 | 27 | 18 | 12* | 2 | 7
COC(=O)C1=C(N)Oc2cc(C)n(Cc3cccnc3)c(=O)c2C1c1cccc(OC)c1OC (stereo not given) | -1 | 9 | 2 | 9 | 9.7* | -6 | -2
Cc1noc(NS(=O)(=O)c2ccc(NC(=O)COc3ccc(Cl)cc3Cl)cc2)c1C | 4 | -2 | 12 | -41 | -1 | . | .
SMILES | Tb MetRS inh | PLC-beta3 inh | DAGLB inhibitor | HGIII-sPLA2 inh | PLCg1 inh | PLCg1 ctr | PLCbeta3 conf
CCCCCCC(=O)NC1CCCCN(C)C1=O (stereo not given) | . | 5 | . | 3 | 2 | . | .
CSCCC(NC(=O)c1ccc(Cl)cc1Cl)C(=O)N1CCN(C(=O)c2ccccc2)CC1 (stereo not given) | 0 | -11 | 1 | 12 | 11* | 0 | 2
O=C(Cn1cccc1C(=O)c1ccccc1)NCCc1ccc(Cl)cc1 | -1 | -5 | 0 | 1 | 0 | . | .
Cc1ccccc1CNC1CCCCC1 | -1 | 12* | 1 | 0 | 5 | -4 | -1
CCOC(=O)c1c(C)oc2ccc(OCC(N)=O)cc12 | -1 | 11* | -1 | 8 | 15* | -3 | -3
Cc1cc(NC(=O)Cc2cn(C)c3ccccc23)ccc1Oc1cccnc1 | . | -10 | . | -38 | -2 | . | .
CCC(C)N1CC23C=CC(O2)C(C(=O)OCc2ccccc2)C3C1=O (stereo not given) | 0 | 14* | 1 | 9 | 4 | -4 | -1
O=C(NCc1cccs1)C1CCN(c2nc3ccccc3o2)CC1 | -2 | 3 | 2 | 4 | 9.7* | -2 | -4
COC(=O)[C@]12C[C@H](CC(=O)NCCCCc3ccccc3)C(=O)N(Cc3ccccc3)C1=C[C@H](COCc1ccccc1)O[C@@H]2C | . | 2 | . | -19 | 1 | . | .
Cc1c([N+](=O)[O-])cnc(Sc2ccccc2)c1[N+](=O)[O-] | 0 | 1 | -27 | -34 | 11* | 9.5* | 0
C=CCN1C(=O)[C@H](CC(=O)NCCc2ccccc2OC)[C@@]2(C(=O)OCC)CCCC=C12 | . | 1 | . | -6 | -1 | . | .
O=C(NC12CC3CC(CC(C3)C1)C2)c1ccc(S(=O)(=O)N2CCOCC2)cc1 | -1 | 12* | -2 | 7 | 5 | 6 | 0
C/C(CC(=O)NC1CCCCC1)=N\NC(=O)c1ccccc1C | 0 | -2 | 2 | -4 | 0 | . | .
CCc1cc2c(nc1CC)CCCN2S(=O)(=O)c1ccc(C)cc1 | . | -3 | . | -1 | 2 | . | .
CCOC(=O)N1CCN(C(=O)c2ccc(Cn3c(=S)[nH]c4cc5c(cc4c3=O)OCO5)cc2)CC1 | 0 | 4 | -1 | 3 | 12* | 4 | 1
Cc1ccc(/C=N/Nc2nncn2N)cc1 | 1 | 2 | -2 | -4 | 11* | -15 | -9
N/C(=N\OC(=O)c1cccs1)C1(c2ccc(Cl)cc2Cl)CC1 | 0 | 2 | -3 | -3 | 0 | . | .
C=CCN1C[C@H](COC(=O)c2cccc(C)c2)Oc2cccc(F)c2S1(=O)=O | . | 1 | . | -1 | 3 | . | .
CN(C)c1nc(OCCOC(=O)COc2ccc(Cl)cc2Cl)nc(N(C)C)n1 | 1 | 0 | -11 | -8 | 5 | . | .
CC1(C)CC(=O)N(CC(=O)N2CCN(c3ccc(F)cc3)CC2)c2ccccc2S1(=O)=O | . | 0 | . | -1 | -1 | . | .

Assay outcomes from PubChem.
